MrgX1 antagonist – antagonists of human MrgX1 receptor. Q96LB2. MRGX1-HEK293 calcium flux, Fluo-4, BAM8-22 antagonism; active compounds read low. B-score at 10 µM. actives 1.3% (n = 310,000). AID 588676;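 active = calcium-response B-score plate-corrected more than 3 library SD below zero, starting fluorescence within 5 deviations, no agonist response on first addition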;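 also: peak minus trough fluorescence over baseline after final BAM8-22 challenge near maximal dose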
Target sequence (Q96LB2 whole entry, looked up): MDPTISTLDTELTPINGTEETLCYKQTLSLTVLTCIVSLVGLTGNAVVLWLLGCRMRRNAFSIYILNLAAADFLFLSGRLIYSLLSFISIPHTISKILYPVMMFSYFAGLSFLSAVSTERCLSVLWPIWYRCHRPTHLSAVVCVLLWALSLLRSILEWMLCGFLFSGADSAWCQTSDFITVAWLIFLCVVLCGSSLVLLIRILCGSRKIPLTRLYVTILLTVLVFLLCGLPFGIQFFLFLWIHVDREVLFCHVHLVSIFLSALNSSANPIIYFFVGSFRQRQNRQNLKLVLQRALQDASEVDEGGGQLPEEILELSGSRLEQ
RGS4 pot – RGS4 potentiation or activation; HEK293 M3R/inducible RGS4, carbachol calcium flux Fluo4; active compounds read low; B-score at 10 µM; actives 0.92% (n = 310,000); AID 463111;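 active = B-score of the integrated calcium signal more than 4 SD below the library mean, with starting fluorescence not abnormally high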;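 also: negative B-score means reduced calcium response which marks RGS4 activation or potentiation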
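Assay system: Inducible-RGS4 HEK293 cells carrying M3 receptor | Schedule: Compound preincubation 20 min at room temperature before agonist | Signal: Kinetic calcium fluorescence imaging with Fluo4-AM dye, 2 µM | Read-out basis: B score from integrated fluorescence ratio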
MrgX1 PAM – allosterically activates human MrgX1 receptor signaling; B-score at 10 µM; Q96LB2; MrgX1-HEK293, Fluo-4 calcium flux, FDSS; active compounds read high; AID 588675; actives 0.63% (n = 310,000);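 active = plate-corrected calcium response at least 3 library SD above typical, normal starting fluorescence, not activating the receptor alone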;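 also: compound read alongside a low EC10 to EC30 dose of BAM8-22 agonist; peak minus trough fluorescence over baseline measured at the second addition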
MrgX1 ag – activates human MrgX1 receptor signaling | Q96LB2 | actives 0.44% (n = 310,000) | B-score at 10 µM | MrgX1-HEK293 cells, Fluo-4 calcium fluorescence, agonist mode; active compounds read high;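 active = calcium response B-score plate-corrected fluorescence ratio at least 3 library SD, with starting fluorescence B-score inside 5 SD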
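System – MrgX1-expressing HEK293 cells · Incubation – cells plated overnight, dye loaded 0.5 h 37 °C, 0.5 h room temperature · Technique – kinetic Fluo-4 NW fluorescence of intracellular calcium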
RGS4 block – inhibitors of human RGS4. P49798. HEK293 M3R/RGS4 inducible, Fluo-4 calcium flux; active compounds read high; triggered by carbachol at its EC20. B-score at 10 µM. actives 0.45% (n = 310,000). AID 463165;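 active = B-score, a plate-corrected calcium signal, over three deviations above library mean, with baseline fluorescence within five deviations of library mean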;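 also: RGS4 expression induced by doxycycline in cells with stable M3 receptor; B-score is computed from the integrated fluorescence ratio over baseline after carbachol; higher B-score means a larger calcium signal and so more RGS4 inhibition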
Target sequence (P49798 whole entry, looked up): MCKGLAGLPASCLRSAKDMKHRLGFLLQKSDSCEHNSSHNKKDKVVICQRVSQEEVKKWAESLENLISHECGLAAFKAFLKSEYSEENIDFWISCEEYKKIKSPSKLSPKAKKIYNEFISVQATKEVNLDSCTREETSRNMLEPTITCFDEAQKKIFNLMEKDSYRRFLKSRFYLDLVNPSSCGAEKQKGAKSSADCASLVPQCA
MrgX1 antag conf – confirmation of human MrgX1 receptor antagonists; shares compounds with MrgX1 antagonist; remaining BAM8-22 calcium response % of control (active compounds read low), % at 10 µM; MrgX1-HEK293, BAM8-22 calcium flux, Fluo-4; active compounds read low; actives 19% (n = 2,300);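 active = remaining agonist calcium response no higher than 100% minus 3 SD of agonist-only control wells, with starting fluorescence near control levels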;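 also: agonist BAM8-22 given at a near maximal EC90 to ECmax level; peak minus minimum fluorescence divided by baseline after agonist addition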
HEK293 Ca flux – MrgX1 antagonist counter-screen hit in parental HEK293 cells; Fluo-4 calcium fluorescence, FDSS; fluorescence ratio F(max-min)/F0 at 10 µM; shares compounds with MrgX1 antagonist; actives 2% (n = 4,000); AID 624111;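 active = duplicate-averaged calcium fluorescence ratio at least three times the standard deviation of buffer wells, a nonspecific response in parental cells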
HEK293 Ca counter – MrgX1 allosteric activator counter-screen hit in parental HEK293 cells | shares compounds with MrgX1 antagonist | parental HEK293 calcium flux, Fluo-4 fluorescence ratio; active compounds read high | fluorescence ratio F(max-min)/F0 at 10 µM | actives 0.4% (n = 4,000) | AID 624114;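 active = calcium fluorescence ratio, averaged over duplicates, at least 3 SD of the buffer-well ratio, meaning a nonspecific response in receptor-free cells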;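 also: untransfected parental HEK293 lacking MrgX1 used as counterscreen for MrgX1 allosteric activators; fluorescence change taken during the second addition on a kinetic imager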
HEK293 Ca cntr2 – activity in parental HEK293 cells lacking MrgX1 receptor. shares compounds with MrgX1 antagonist. Fluo-4 calcium fluorescence (FDSS); active compounds read high. fluorescence ratio F(max-min)/F0 at 10 µM. actives 8.7% (n = 4,000);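 active = calcium fluorescence ratio at least three times the spread of buffer wells, meaning a non-specific response in parental cells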
A number is an active result; 0 = inactive; - = not tested or not shown. The list is not random: actives were taken first. Their share in the collection is about 3.5%.

SMILES	MrgX1 antagonist	RGS4 pot	MrgX1 PAM	MrgX1 ag	RGS4 block	MrgX1 antag conf	HEK293 Ca flux	HEK293 Ca counter	HEK293 Ca cntr2
COc1cc(C2SCC(=O)N2Cc2ccccc2)cc(OC)c1OC (stereo not given)	0	0	0	0	0	-	-	-	-
Cc1ccc(C)c2nc3sc(C(=O)N4CCCc5ccccc54)c(N)c3cc12	-5.4	-7	0	0	0	0	0	0	51
CC(=O)c1cc(C#N)c(N2CCOCC2)nc1C	-4.6	0	0	0	0	0	0	0	0
COC(=O)c1ccc(NCN2C(=O)C3C4CCC(C4)C3C2=O)cc1 (stereo not given)	-5.58	0	0	0	0	0	0	0	0
COc1cc(S(=O)(=O)N2CCOCC2)ccc1NC(=O)CN1c2cccc3cccc(c23)S1(=O)=O	-8.4	0	0	0	0	0	0	0	0
CC1CC(C)CN(C(=O)c2ccc(S(=O)(=O)N3CCCC3)cc2)C1 (stereo not given)	0	0	0	0	0	-	-	-	-
O=C(Nc1ccc(NC(=O)c2cccs2)cc1)c1cccnc1	-5.8	0	0	0	0	0	0	0	0
COc1ccc(/C=C/C2=CC(C)(C)NC(=S)N2)cc1	0	0	0	0	0	-	-	-	-
O=C(CCC1CCCC1)NCCCN1CCOCC1	-6.9	0	0	0	0	0	0	0	0
CCOC(=O)C1(Cc2ccccc2)CCN(Cc2cnn(-c3ccccc3)c2)CC1	-6.02	0	0	0	0	73.0%	0	0	0
COc1ccc(/C=C2\Oc3cc(OCC(=O)N4CCC[C@H]4C(=O)O)ccc3C2=O)c(OC)c1	0	0	0	0	0	-	-	-	-
O=C(NCC1CCCN1S(=O)(=O)c1cccs1)c1ccc(Cl)cc1 (stereo not given)	-5.65	0	0	0	0	0	0	0	0
COc1cccc(-c2nnc(SCC(=O)Nc3ccc4c(c3)OCCO4)n2Cc2ccco2)c1	-6.4	0	0	0	0	0	0	0	0
CC(=O)c1cccc(NC(=O)N2C3CCCC2CC(NC(=O)C2CC2)C3)c1 (stereo not given)	0	0	0	0	0	-	-	-	-
COc1cc(C2NCCc3c2[nH]c2ccccc32)ccc1OC(C)C (stereo not given)	0	0	0	0	0	-	-	-	-
CN(C(=O)COC(=O)c1cccc(S(=O)(=O)N2CCCCC2)c1)C1CCS(=O)(=O)C1 (stereo not given)	-6	0	0	0	0	0	0	0	0
Cc1cc(C)n(CCC(=O)N2c3ccccc3CC2C)n1 (stereo not given)	0	0	0	0	0	-	-	-	-
Cc1onc(-c2ccccc2)c1CNC(=O)Nc1cccc(Cl)c1	-6.55	0	0	0	0	81.7%	0	0	0
CCCCOCCCNc1ncnc2c1[nH]c1ccccc12	-14	0	0	0	0	26%	0	0	0
CC(C)(C)NC(=S)NNC(=O)[C@H]1C[C@@H]1c1ccccc1	0	0	0	0	0	-	-	-	-
COc1cccc(OC)c1C(=O)NC(=S)NNC(=O)[C@H]1C[C@@H]1c1ccccc1	0	0	0	0	0	-	-	-	-
O=C(NNC(=S)NC(=O)c1cccc([N+](=O)[O-])c1)c1ccc(O)cc1	0	0	0	0	0	-	-	-	-
Cc1nc2nc(-c3ccco3)[nH]n2c(=O)c1C	-12	0	0	0	0	0	0	0	0
COc1ccc(OCC(=O)Nc2ccc3c(c2)nc(CCNC(C)=O)n3C)cc1	0	0	0	0	0	-	-	-	-
O=S(=O)(NC1=NCCCCC1)c1ccc2ccccc2c1	0	0	0	0	0	-	-	-	-
SMILES	MrgX1 antagonist	RGS4 pot	MrgX1 PAM	MrgX1 ag	RGS4 block	MrgX1 antag conf	HEK293 Ca flux	HEK293 Ca counter	HEK293 Ca cntr2
CSc1ccccc1OCc1cc(C(=O)N2CCCC(C)C2)no1 (stereo not given)	-5.7	0	0	0	0	0	0	0	0
CCc1cccc(C)c1NC(=O)C1=C(C(=O)O)CCCC1	-7.8	0	0	0	0	0	0	0	0
C=CCn1c(SCc2ccc(C#N)cc2)nnc1-c1cccc(Cl)c1	0	0	0	0	0	-	-	-	-
CCC(=O)OCCNc1cc(Sc2nc3ccccc3s2)c2nonc2c1[N+](=O)[O-]	0	0	0	0	0	-	-	-	-
CC[C@H](C)[C@@H](C(=O)NCCCCCCCCCCC(=O)N1CCN(C(=O)OC(C)(C)C)CC1)n1cc(CCCCCNC(=O)OC(C)(C)C)nn1	-13	-	0	0	-	44%	0	0	0
O=S(=O)(c1ccccc1)N1CCN(Cc2cccc(Cl)c2)CC1	-6.9	-	0	0	-	0	0	0	0
CCOC(=O)CNc1c(N2CCN(c3ccccn3)CC2)c(=O)c1=O	-6.5	0	0	0	0	0	0	0	0
O=C(CCC(=O)N1CCN(c2ccccc2F)CC1)c1ccc(F)cc1	0	0	0	0	0	-	-	-	-
CC1CCN(C2=NN3C(=N)/C(=C\c4ccc(OC(=O)c5ccco5)cc4)C(=O)N=C3S2)CC1	0	0	0	0	0	-	-	-	-
CS(=O)(=O)N1CCCC(C(=O)NCc2ccco2)C1 (stereo not given)	-5.1	0	0	0	0	0	0	0	0
CCOC(=O)Cc1csc(NC(=O)c2sc3nc4cc(C)ccc4cc3c2N)n1	-6.4	0	0	0	0	0	0	0	0
CNc1ccc(Br)cc1C(O)c1ccccc1 (stereo not given)	0	0	0	0	0	-	-	-	-
CCOC(=O)CN1C(=O)C(C)(C)Oc2ccc(C(=O)NC(C)(C)CC)cc21	-5.3	0	0	0	0	0	0	0	0
COc1cccc(/C=N/n2c(N)nc3ccccc32)c1OC	0	0	0	0	0	-	-	-	-
COc1ccc(-c2nnc(N(C)C(=O)c3ccco3)s2)cc1OC	-7.5	0	0	0	0	0	0	0	0
COc1ccc(S(=O)(=O)Nc2ccccc2C(=O)Nc2nc(-c3ccc(F)cc3)cs2)cc1OC	-8.7	0	0	0	0	0	0	0	0
Cc1nc2ccc(NC(=O)COc3ccccc3F)cc2s1	-5.8	0	0	0	0	80%	0	0	0
O=C(O)C(CCCCNS(=O)(=O)c1ccc(F)cc1)NS(=O)(=O)c1ccc(F)cc1 (stereo not given)	0	0	0	0	0	-	-	-	-
O=c1c2c([N+](=O)[O-])cc([N+](=O)[O-])cc2sn1-c1ccc(Br)cc1	0	-	0	0	-	-	-	-	-
CN(C)CCNC(=S)Nc1ccccc1Cl	0	0	0	0	0	-	-	-	-
